# Assay outcomes from PubChem.
# proCasp7 act – counter-screen: procaspase-7 (human) activation; recombinant procaspase-7, Ac-DEVD-pNA absorbance 405 nm; D23A/D198A/D206A triple mutant, cannot self-cleave; scale: DMSO 0, 5 µM enzyme 100; activation, % at 8.5 µM; hit rate 0.093% among 330,000; AID 463210;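 active = percent activation above the screen-wide mean plus 3 SD, cut at about 25% in these data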
# Target sequence (P55210 whole entry D23A/D198A/D206A): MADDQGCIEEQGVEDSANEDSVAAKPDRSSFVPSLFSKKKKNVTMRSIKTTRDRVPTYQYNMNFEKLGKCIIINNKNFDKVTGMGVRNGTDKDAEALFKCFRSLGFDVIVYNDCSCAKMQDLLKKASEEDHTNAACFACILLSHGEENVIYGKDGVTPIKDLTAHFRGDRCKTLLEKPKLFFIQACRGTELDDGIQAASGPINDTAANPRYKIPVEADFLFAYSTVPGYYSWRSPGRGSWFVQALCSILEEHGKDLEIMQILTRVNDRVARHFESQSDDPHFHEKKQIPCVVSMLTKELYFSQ
#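 Assay system – Uncleavable procaspase-7 mutant enzyme · Quantity – 2 µM procaspase-7 mutant as dispensed · Times – 1 h preincubation, 2 h reaction · Dosing – single nominal 8.5 µM compound dose, 0.8% DMSO final · Buffer or medium – Zinc-free 50 mM HEPES buffer, pH 7.4, with NaCl and Triton X-100 · Detection – Epi-absorbance of released pNA at 405 nm, two timepoints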
# proCasp3 act – activators of human procaspase-3 | recombinant procaspase-3 D3A, Ac-DEVD-pNA absorbance 405 nm | activation, % at 8.5 µM | hit rate 0.11% among 330,000 | AID 463141;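 active = activation above the mean of all tested compounds plus 3 SD, cut at about 21% in these data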;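 also: 0% = DMSO alone and 100% = DMSO wells spiked with extra 5 µM PC-3 D3A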
# Target sequence (P42574 whole entry D9A/D28A/D175A): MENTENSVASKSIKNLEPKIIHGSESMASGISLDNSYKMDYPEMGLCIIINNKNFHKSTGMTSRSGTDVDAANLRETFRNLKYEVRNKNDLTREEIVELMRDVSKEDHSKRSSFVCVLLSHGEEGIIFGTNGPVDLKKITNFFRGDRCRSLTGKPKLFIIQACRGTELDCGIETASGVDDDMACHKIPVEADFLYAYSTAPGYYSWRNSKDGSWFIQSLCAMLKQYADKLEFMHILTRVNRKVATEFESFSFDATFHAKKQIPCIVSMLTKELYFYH
#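 Assay system – Procaspase-3 D3A mutant · Benchmarks – DMSO low control, extra-enzyme high control · Technique – 405 nm absorbance of p-nitroaniline, reads at 0 and 120 min · Doses – 8.5 µM nominal · Measure – % activation between DMSO and enzyme-spiked controls · Also added – Ac-DEVD-pNA chromogenic peptide substrate · Schedule – 1 h compound preincubation, 2 h substrate hydrolysis at 25 °C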
# GAA850 FXN act – activators of GAA850 frataxin (FXN) promoter; HEK293 lucGAA850 FXN promoter luciferase reporter, 24 h; percent of 10 µM SAHA response; activation, % at 6 µM; hit rate 0.56% among 360,000;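 active = activation above the average of all compounds screened plus 3 SD, cutoff fixed separately per campaign, cut at about 7.5% in these data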;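 also: 0% = DMSO wells and 100% = 10 µM SAHA wells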
# PC3 D3A act – counter-screen: procaspase-3 (human) activation | shares compounds with proCasp7 act | recombinant PC-3 D3A, Ac-DEVD-pNA absorbance 405 nm; aspartates 9, 28, 175 changed to alanine; 100% = enzyme control | activation, % at 8.5 µM | 290 tested, under 10 active | AID 493114;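 active = mean percent activation across triplicates above a set limit taken from the earlier primary procaspase-3 screen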;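 also: 0% = DMSO wells and 100% = DMSO wells with 5 µM added PC-3 D3A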
# Procasp7 act – activates human procaspase-7, confirming dual procaspase activators; shares compounds with proCasp7 act; activation, % at 8.5 µM; 290 tested, under 10 active; recombinant procaspase-7, Ac-DEVD-pNA absorbance 405 nm; D23A/D198A/D206A mutant that cannot self-cleave;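 active = mean activation above a set limit carried over from the earlier primary screen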;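 also: 0% = DMSO only and 100% = DMSO with added 5 µM PC-7 enzyme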
# * = called active by the depositor; · = no result shown. Most compounds without a hit are left out; they make up all but 0.7% or so of the library.
SMILES,proCasp7 act,proCasp3 act,GAA850 FXN act,PC3 D3A act,Procasp7 act
COc1ccc(C)cc1-n1nc2ccccc2n1,5.1,3.4,1.7,·,·
Cc1c(CCC(=O)NC2CC2)c(=O)oc2c(C)c(O)ccc12,26.6*,28.0*,0.1,-29.6,-36.1
CCOC(=O)C1(Cc2cccc(OC)c2)CCCN(C(=O)CCN2CCCO2)C1 (stereo unspecified),-4.8,7.1,6.4,·,·
O=C(CCNC(=O)c1ccco1)NCc1ccc(C(=O)O)cc1,7.8,-2.9,-0.5,·,·
O=C(c1cccs1)c1ccc(-c2cccs2)s1,37.0*,27.2*,2.1,-30.1,-34.7
COc1ccc(-c2c(-c3cc(OC)cc(OC)c3)n(C)c3ccc(-c4ccc(S(N)(=O)=O)cc4)cc23)cc1,-4.5,0.5,-0.5,·,·
Cc1cc(=O)c(C(=O)Nc2cccc(C(=O)NC3CC3)c2)nn1-c1ccccc1Cl,-1.6,-6.0,5.3,·,·
O=c1[nH]cnc2c1c(-c1ccccc1)cn2-c1ccc(Br)cc1,-0.7,5.5,1.0,·,·
Cc1ccc(S(=O)(=O)NCCn2cnc([N+](=O)[O-])n2)cc1,3.6,9.8,2.1,·,·
Cc1ccccc1CNC(=O)CCNS(=O)(=O)c1ccc(OC(F)(F)F)cc1,-1.4,5.4,0.0,·,·
c1ccc(COc2ncnc3c2ncn3CCCN2CCN(c3ncccn3)CC2)cc1,·,·,-2.5,·,·
COc1ccc(C2CC(c3ccccc3)=NN2c2ccc(S(N)(=O)=O)cc2)cc1 (stereo unspecified),50.8*,27.9*,-0.1,-28.4,-35.3
O=C(CSc1nncc2ccccc12)Nc1ccc(C(=O)O)cc1,-10.0,1.3,-0.7,·,·
CCNC(=O)C1(C)CCN(Cc2cccc(C(F)(F)F)c2)C1 (stereo unspecified),·,·,-0.4,·,·
COC(=O)c1c(NC(=O)Cc2cccs2)sc(C(=O)NC2CCCCC2)c1C,5.6,-3.0,1.9,·,·
CC1C(=O)C(C)C(c2ccccc2F)NC1c1ccccc1F (stereo unspecified),-3.3,7.2,3.6,·,·
NNC(=O)c1nc[nH]c1C(=O)Nc1ccccc1,2.3,-5.9,1.8,·,·
O=[N+]([O-])c1cccc(C2CC(c3ccccc3)=NN2c2ccccc2)c1 (stereo unspecified),-5.3,6.1,2.8,·,·
Cc1ccc(N2CCN(C(=S)Nc3ccccc3C)CC2)cc1,-10.2,8.6,0.5,·,·
Cc1cc2c(c(=O)n1C)C(Cc1ccccc1)C(C#N)=C(N)O2 (stereo unspecified),46.8*,38.2*,3.3,-27.2,-35.1
COc1c2ccc(OCC/C(C)=C/C(=O)C=C(C)C)cc2nc2occc12,-5.6,6.4,0.7,·,·
C=CCNC(=S)N/N=C/c1ccc(N(CC)Cc2ccccc2)cc1,37.1*,24.0*,3.4,-19.1,-13.9
Cc1c(CCC(=O)NCCCN2CCCC2=O)c(=O)oc2c(C)c(O)ccc12,25.8*,27.6*,0.8,-29.9,-35.5
O=c1c(-c2nnc(SCc3ccc(Cl)cc3Cl)o2)cccn1Cc1ccccc1,87.0*,23.6*,0.9,-12.0,-11.8
COc1ccc(C2CC(c3cccc(C(F)(F)F)c3)=NN2c2ccc(S(N)(=O)=O)cc2)cc1 (stereo unspecified),52.9*,43.9*,-1.6,-30.4,-35.2
SMILES,proCasp7 act,proCasp3 act,GAA850 FXN act,PC3 D3A act,Procasp7 act
Cc1cc(C)cc(NC(=O)CSc2nc3ccccc3nc2N2CCCC2)c1,39.1*,6.7,0.7,-29.3,-33.6
CN1CCN(C(=S)c2ccc(-c3cccc(Cl)c3Cl)o2)CC1,5.5,0.0,6.9,·,·
Cc1ccc(-c2c(C(=O)N3CCOCC3)oc(=O)c3ccccc23)cc1,3.2,0.3,-1.7,·,·
Cc1ccc(S(=O)(=O)N2C(=O)CCC2C(=O)O/N=C(\N)c2cccc([N+](=O)[O-])c2)cc1 (stereo unspecified),7.4,2.5,-0.1,·,·
CC(=O)Nc1ccc(NC(=O)CSc2nc3ccccc3nc2N2CCCCC2)cc1,-0.3,-4.5,0.2,·,·
COc1ccc(C2CC(c3ccccc3Cl)=NN2c2ccc(S(N)(=O)=O)cc2)cc1 (stereo unspecified),46.7*,27.2*,-0.5,-29.1,-34.3
Cc1c(C(=O)N2CCOCC2)c(S(=O)(=O)Nc2ccccc2)c(C)n1C,-6.3,0.3,0.0,·,·
CCCC/C=C/C(NC(=O)c1ccc(C(=O)OC)cc1)c1ccccc1 (stereo unspecified),-4.5,9.9,2.3,·,·
CCOc1ccccc1NC(=O)COC(=O)c1c[nH]c2ccccc12,·,·,-1.4,·,·
Cc1c(Cc2ccccc2)c(=O)oc2cc(O)ccc12,27.3*,25.2*,2.2,-31.0,-36.0
C=CCNc1nc(N)c(C(=C(C#N)C#N)c2ccc(Br)cc2)s1,104.8*,11.9,-1.4,-28.5,-35.1
CC[C@]12c3[nH]c4ccc(Cl)cc4c3CCN1C(=O)[C@@H](CC(=O)NCC13CC4CC(CC(C4)C1)C3)C[C@@H]2C(=O)N1CCN(C(=O)c2ccco2)CC1,10.0,-13.1,-2.1,·,·
Cc1cc(C)c(S(=O)(=O)c2ccccc2)c(OC(=O)c2c(Cl)cc(Cl)cc2Cl)n1,26.5*,-1.1,-0.3,1.8,2.7
Cc1ccccc1/C=N/Nc1nc2ccccc2[nH]1,-1.7,-8.7,6.2,·,·
CCOP(=O)(OCC)c1nc(-c2cccc3ccccc23)oc1NCc1ccc(OC)cc1,60.6*,36.1*,0.8,-28.8,-35.7
CCN(CC)c1ccc(/C=N/NC(=S)NCc2ccc(OC)cc2)cc1,37.4*,44.1*,2.5,-30.4,-29.8
COC(=O)c1ccc(C)c(-n2c(=O)n(Cc3ccccc3)c(=O)c3[nH]cnc32)c1,-13.7,1.9,1.4,·,·
O=c1cc(O)c2ccc(O)cc2o1,-4.0,5.1,0.1,·,·
COc1ccc(NC(=O)C2=NN(c3ccccc3)C(=O)CC2)cn1,16.8,8.6,0.3,·,·
CCOC(=O)c1ccc(NC(=O)c2ncn3c2C(=O)NC[C@@H]3C)cc1,·,·,0.3,·,·
COc1ccc(C(=O)Nc2nnc(CCS(=O)(=O)c3ccc(C)cc3)s2)cc1,-2.1,-5.0,0.5,·,·
NS(=O)(=O)c1ccc(N2N=C(c3ccccc3)CC2c2cccc(Cl)c2)cc1 (stereo unspecified),44.1*,38.7*,-1.2,-30.7,-32.9
CCCCn1c(N)c(N(CC(C)C)C(=O)C2CC(=O)N(c3ccc4c(c3)OCCO4)C2)c(=O)[nH]c1=O (stereo unspecified),-2.6,-1.5,0.8,·,·
CC(=O)Nc1ccc(NC(=O)C(C)OC(=O)C2CCN(S(=O)(=O)c3ccc4c(c3)OCCO4)CC2)cc1 (stereo unspecified),-0.1,4.0,0.1,·,·
Cc1nc(NC(=O)C2CC2)sc1C(=O)Nc1ccccc1Cl,·,·,1.3,·,·
CCN(CC)c1ccc(/C=N/NC(=S)NCc2ccccc2)cc1,42.8*,67.0*,1.1,-26.1,-28.9
O=[N+]([O-])c1cccc(-c2nnc(-c3ccccc3)o2)c1,7.1,2.2,4.3,·,·
CN1CC(c2ccccc2)Oc2ccccc2C1=S (stereo unspecified),-3.4,-4.6,0.9,·,·
COc1ccc2c(-c3ccc(SC)cc3)c(-c3ccc(S(C)(=O)=O)cc3)sc2c1,54.6*,42.5*,-1.2,-27.7,-34.3
CN1N=C2c3ccccc3CCC2C1c1ccc(F)cc1 (stereo unspecified),1.2,-0.2,-0.1,·,·
